# Laboratory results as given in PubChem BioAssay.
# The source made the active and inactive calls.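 How the source made its calls, unless noted: active means viability loss from added drug above about 55%, and viability with drug at most 40%, in both replicates (limit read from the data, passing the limit was not always enough); inconclusive means both conditions met in only one replicate; inactive means neither replicate meets both conditions.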
# Columns and labels:
# [1] = reducers of endogenous Her2 protein level, primary screen, SKBR3 breast tumor cells, AlphaScreen, ATP viability (AID 461;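 active means Her2 level under about 52% in both replicate screens, with viability over 70% of control, limit read from the data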;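 on Her2 level: lower value means less Her2 protein in the cells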;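 on viability: percent of carrier control wells set as 100% viability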); conditions: 18-24 h, measured here: SKBR3 viability, ATP luminescence, at 10 µM
# [2] = molecular target: Receptor tyrosine-protein kinase erbB-2 (Homo sapiens) (UniProt P04626); assay: as above; conditions: 18-24 h, at 10 µM, stronger effect = lower value
# [3] = SK-BR-3 cell growth inhibitors, pilot screen, 24 h, human (AID 572;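 active means viability at or below 10% of carrier control in both of two separate runs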;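 further: compound exposure lasted between 18 and 24 h rather than exactly 24 h; 100% = carrier-treated control wells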); conditions: SK-BR-3 viability, CellTiter-Glo luminescence, at 10 µM, stronger effect = lower value
# [4] = HUVEC growth inhibition – cell-based, human, primary screen (AID 575;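 active means viability at or below 30% in both replicate assays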;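 further: 100% = median of untreated cell wells with 0.1% DMSO on each plate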); conditions: HUVEC proliferation, CellTiter-Glo luminescence, 72 h; at 10 µM; stronger effect = lower value
# Method in brief: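 Material: primary human umbilical vein endothelial cells / Schedule: 72 h exposure, 37 °C, 5% CO2, 30 min RT equilibration / Signal: ATP-based CellTiter-Glo luminescent read / Read-out basis: percent of median DMSO-control luminescence / Control set: 32 DMSO-only cell-control wells (high), 32 MePR drug-control wells (low) per plate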
# [5] = growth inhibitors of H69AR lung tumor, primary screen, human, duplicate replicates (AID 580;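 active means viability at or under a set limit in both replicates, limit being median viability minus 3 SD, cut at about 48% in these data, passing the limit was not always enough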;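 further: 100% = mean luminescence of untreated wells and 0% = no signal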); conditions: H69AR lung tumor cells viability, ATP luminescence, 72 h; at 10 µM; stronger effect = lower value
# [6] = reversal of MRP1-mediated doxorubicin resistance, pilot screen, H69AR cells, doxorubicin co-treatment (AID 601); conditions: CellTiter-Glo, 72 h, at 10 µM; for differential viability (reversal): stronger effect = higher value
# [7] = 384-well plate pilot, post-Golgi transport modulator project, inhibition of yeast transport mutant growth (AID 636; in the data active means inhibition above about 31%); conditions: absorbance 615 nm, about 18 h, stronger effect = higher value
# [8] = growth suppression of yeast trafficking mutant, preliminary HTS, modulators of trafficking downstream of Golgi apparatus project, 1536-format plate, OD 615 nm (AID 637; in the data active means inhibition above about 30%); conditions: yeast transport mutant growth, absorbance 615 nm, 18 h; stronger effect = higher value
# [9] = H69AR cells + 2 uM doxorubicin, measured here: viability with 2 uM doxorubicin, stronger effect = lower value
# [10] = H69AR cells, compound alone cytotoxicity
# Chain of Receptor tyrosine-protein kinase erbB-2 (Homo sapiens) (P04626 whole entry, looked up): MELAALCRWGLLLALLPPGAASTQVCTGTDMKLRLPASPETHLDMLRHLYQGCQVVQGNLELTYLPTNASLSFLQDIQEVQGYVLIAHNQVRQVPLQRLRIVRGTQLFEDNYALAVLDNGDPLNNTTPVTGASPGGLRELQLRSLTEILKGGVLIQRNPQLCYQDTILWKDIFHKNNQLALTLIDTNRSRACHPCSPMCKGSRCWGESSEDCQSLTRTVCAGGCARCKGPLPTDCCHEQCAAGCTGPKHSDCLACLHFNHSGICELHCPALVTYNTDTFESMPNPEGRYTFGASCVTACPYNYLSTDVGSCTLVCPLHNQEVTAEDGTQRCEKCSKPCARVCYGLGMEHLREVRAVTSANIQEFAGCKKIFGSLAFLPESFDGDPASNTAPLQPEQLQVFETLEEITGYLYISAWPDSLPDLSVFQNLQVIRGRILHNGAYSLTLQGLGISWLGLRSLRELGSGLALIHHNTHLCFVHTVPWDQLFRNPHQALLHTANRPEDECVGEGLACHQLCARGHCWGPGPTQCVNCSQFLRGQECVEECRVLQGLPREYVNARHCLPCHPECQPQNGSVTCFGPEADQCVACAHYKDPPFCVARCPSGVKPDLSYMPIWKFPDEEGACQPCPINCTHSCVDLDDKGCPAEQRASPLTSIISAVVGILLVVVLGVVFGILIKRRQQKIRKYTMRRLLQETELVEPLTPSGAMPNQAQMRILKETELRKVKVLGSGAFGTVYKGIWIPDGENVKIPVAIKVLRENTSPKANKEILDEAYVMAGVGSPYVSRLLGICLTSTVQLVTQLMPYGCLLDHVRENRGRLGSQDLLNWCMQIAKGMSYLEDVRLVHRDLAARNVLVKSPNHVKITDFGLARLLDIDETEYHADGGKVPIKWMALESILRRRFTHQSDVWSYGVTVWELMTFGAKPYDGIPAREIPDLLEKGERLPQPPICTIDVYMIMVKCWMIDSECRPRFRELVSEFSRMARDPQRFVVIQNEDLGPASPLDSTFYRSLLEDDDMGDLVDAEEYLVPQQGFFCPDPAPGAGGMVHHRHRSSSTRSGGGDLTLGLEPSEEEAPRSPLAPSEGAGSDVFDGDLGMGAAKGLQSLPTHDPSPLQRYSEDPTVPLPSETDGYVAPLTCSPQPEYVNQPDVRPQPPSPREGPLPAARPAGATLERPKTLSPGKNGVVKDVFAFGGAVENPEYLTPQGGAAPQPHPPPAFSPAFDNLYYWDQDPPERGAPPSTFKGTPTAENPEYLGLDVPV
Structure (SMILES),viability [1] [%],Her2 level [2],viability [3],viability [4],viability [5],differential viability (reversal) ([6]; H69AR cells + 2 uM doxorubicin),"viability [6, 9] [%]","viability [6, 10] [%]",inhibition [7],inhibition [8]
Cc1cccc(Cc2nnc(NC(=O)c3cccc(S(=O)(=O)N4CCOCC4)c3)s2)c1,107,100% (inactive),107% (inactive),87.1% (inactive),79.2% (inactive),-2.97% (inactive),82.2,79.2,-1.82% (inactive),-5.33% (inactive)
Cc1[nH]c(=O)[nH]c(=O)c1S(=O)(=O)N(C)Cc1ccccc1,108,106% (inactive),108% (inactive),96.2% (inactive),105% (inactive),12.3% (inactive),92.5,105,-0.66% (inactive),-4.6% (inactive)
Cn1c(CNc2nc(-c3ccccc3)cs2)nnc1SCC(=O)N1CCc2ccccc21,96.5,97.5% (inactive),96.5% (inactive),81.8% (inactive),93.3% (inactive),9.91% (inactive),83.4,93.3,-1.62% (inactive),7.14% (inactive)
CCCCc1ccc(NC(=O)N[C@H](C(=O)O)C(C)CC)cc1 (stereo not given in full),112,82% (inactive),112% (inactive),79.5% (inactive),99.7% (inactive),8.86% (inactive),90.8,99.7,-5.92% (inactive),-2.38% (inactive)
c1ccc(Nc2ccccc2Nc2ccccn2)nc1,138,108% (inactive),138% (inactive),95.8% (inactive),91.7% (inactive),-7.51% (inactive),99.2,91.7,-3.33% (inactive),5.08% (inactive)
COc1cc(-c2nnc(SCc3c(F)cccc3Cl)o2)cc(OC)c1OC,70.5,103% (inactive),70.5% (inactive),68.5% (inactive),85.2% (inactive),3.85% (inactive),81.3,85.2,-4.19% (inactive),-4.1% (inactive)
CCn1c(SCC(=O)N2CCCc3ccccc32)nnc1-c1cccs1,85.5,72.5% (inactive),85.5% (inactive),83.3% (inactive),87.5% (inactive),5.33% (inactive),82.2,87.5,-5.87% (inactive),0.16% (inactive)
COc1ccc(-n2c(=O)c3c4c(sc3n3c(C)nnc23)CCCC4)cc1,78.5,94% (inactive),78.5% (inactive),101% (inactive),96.5% (inactive),15.6% (inactive),80.9,96.5,0.13% (inactive),-5.33% (inactive)
O=C(OCC(=O)N1CCCC1)c1cncc(Br)c1,106,90% (inactive),106% (inactive),106% (inactive),102% (inactive),15.6% (inactive),86.4,102,-7.57% (inactive),5.33% (inactive)
c1c2c(cc3sc(N4CCCCC4)nc13)OCCO2,98,91.5% (inactive),98% (inactive),87% (inactive),75.4% (inactive),2.07% (inactive),73.3,75.4,-4.93% (inactive),7.26% (inactive)
COc1ccccc1C(=O)N1CCN(C(=O)c2ccncc2)CC1,122,106% (inactive),122% (inactive),88.6% (inactive),103% (inactive),13.7% (inactive),89.2,103,-3.73% (inactive),4.35% (inactive)
CCN1CCN(c2nc3c(C)cccn3c(=O)c2/C=C(\C#N)S(=O)(=O)c2ccccc2)CC1,93,76.5% (inactive),93% (inactive),89.6% (inactive),75.1% (inactive),-7.74% (inactive),82.8,75.1,-2.76% (inactive),-0.18% (inactive)
CCOc1ccc(C(c2nnnn2Cc2ccccc2)N2CCN(C(=O)c3ccco3)CC2)cc1 (stereo not given),92.5,106% (inactive),92.5% (inactive),85.8% (inactive),98.3% (inactive),-4.47% (inactive),103,98.3,0.53% (inactive),-1.9% (inactive)
COc1ccc(CN(CC(=O)NCc2ccco2)C(=O)CCC(=O)Nc2nccs2)cc1,96,104% (inactive),96% (inactive),85.5% (inactive),101% (inactive),11% (inactive),89.6,101,1.22% (inactive),-2.13% (inactive)
CC1=C(C)[N+](=O)C2CCCCC2N1[O-] (stereo not given),89,112% (inactive),89% (inactive),104% (inactive),94.4% (inactive),9.79% (inactive),84.6,94.4,-5.97% (inactive),-9.34% (inactive)
